In ChEMBL document CHEMBL3797186, “Single Residue Substitutions That Confer Voltage-Gated Sodium Ion Channel Subtype Selectivity in the NaV1.7 Inhibitory Peptide GpTx-1” (J Med Chem, 2016):
pIC50: −log10 of the molar value. Positions of bridges follow the written chain, without caps; N, C: chain ends. Residues, ends and D or L forms follow the SMILES beside them.

target: Sodium channel protein type 5 subunit alpha (Homo sapiens, UniProt Q14524); test: Inhibition of human Nav1.5 expressed in HEK293 cells assessed as inward peak current by ion-works quattro patch clamp electrophysiology method; format: cell-based
In short: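 Stable HEK293 line expressing human NaV1.5, recorded by population patch clamp on the IonWorks Quattro.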

Sodium channel protein type 5 subunit alpha, sequence (Q14524 whole entry): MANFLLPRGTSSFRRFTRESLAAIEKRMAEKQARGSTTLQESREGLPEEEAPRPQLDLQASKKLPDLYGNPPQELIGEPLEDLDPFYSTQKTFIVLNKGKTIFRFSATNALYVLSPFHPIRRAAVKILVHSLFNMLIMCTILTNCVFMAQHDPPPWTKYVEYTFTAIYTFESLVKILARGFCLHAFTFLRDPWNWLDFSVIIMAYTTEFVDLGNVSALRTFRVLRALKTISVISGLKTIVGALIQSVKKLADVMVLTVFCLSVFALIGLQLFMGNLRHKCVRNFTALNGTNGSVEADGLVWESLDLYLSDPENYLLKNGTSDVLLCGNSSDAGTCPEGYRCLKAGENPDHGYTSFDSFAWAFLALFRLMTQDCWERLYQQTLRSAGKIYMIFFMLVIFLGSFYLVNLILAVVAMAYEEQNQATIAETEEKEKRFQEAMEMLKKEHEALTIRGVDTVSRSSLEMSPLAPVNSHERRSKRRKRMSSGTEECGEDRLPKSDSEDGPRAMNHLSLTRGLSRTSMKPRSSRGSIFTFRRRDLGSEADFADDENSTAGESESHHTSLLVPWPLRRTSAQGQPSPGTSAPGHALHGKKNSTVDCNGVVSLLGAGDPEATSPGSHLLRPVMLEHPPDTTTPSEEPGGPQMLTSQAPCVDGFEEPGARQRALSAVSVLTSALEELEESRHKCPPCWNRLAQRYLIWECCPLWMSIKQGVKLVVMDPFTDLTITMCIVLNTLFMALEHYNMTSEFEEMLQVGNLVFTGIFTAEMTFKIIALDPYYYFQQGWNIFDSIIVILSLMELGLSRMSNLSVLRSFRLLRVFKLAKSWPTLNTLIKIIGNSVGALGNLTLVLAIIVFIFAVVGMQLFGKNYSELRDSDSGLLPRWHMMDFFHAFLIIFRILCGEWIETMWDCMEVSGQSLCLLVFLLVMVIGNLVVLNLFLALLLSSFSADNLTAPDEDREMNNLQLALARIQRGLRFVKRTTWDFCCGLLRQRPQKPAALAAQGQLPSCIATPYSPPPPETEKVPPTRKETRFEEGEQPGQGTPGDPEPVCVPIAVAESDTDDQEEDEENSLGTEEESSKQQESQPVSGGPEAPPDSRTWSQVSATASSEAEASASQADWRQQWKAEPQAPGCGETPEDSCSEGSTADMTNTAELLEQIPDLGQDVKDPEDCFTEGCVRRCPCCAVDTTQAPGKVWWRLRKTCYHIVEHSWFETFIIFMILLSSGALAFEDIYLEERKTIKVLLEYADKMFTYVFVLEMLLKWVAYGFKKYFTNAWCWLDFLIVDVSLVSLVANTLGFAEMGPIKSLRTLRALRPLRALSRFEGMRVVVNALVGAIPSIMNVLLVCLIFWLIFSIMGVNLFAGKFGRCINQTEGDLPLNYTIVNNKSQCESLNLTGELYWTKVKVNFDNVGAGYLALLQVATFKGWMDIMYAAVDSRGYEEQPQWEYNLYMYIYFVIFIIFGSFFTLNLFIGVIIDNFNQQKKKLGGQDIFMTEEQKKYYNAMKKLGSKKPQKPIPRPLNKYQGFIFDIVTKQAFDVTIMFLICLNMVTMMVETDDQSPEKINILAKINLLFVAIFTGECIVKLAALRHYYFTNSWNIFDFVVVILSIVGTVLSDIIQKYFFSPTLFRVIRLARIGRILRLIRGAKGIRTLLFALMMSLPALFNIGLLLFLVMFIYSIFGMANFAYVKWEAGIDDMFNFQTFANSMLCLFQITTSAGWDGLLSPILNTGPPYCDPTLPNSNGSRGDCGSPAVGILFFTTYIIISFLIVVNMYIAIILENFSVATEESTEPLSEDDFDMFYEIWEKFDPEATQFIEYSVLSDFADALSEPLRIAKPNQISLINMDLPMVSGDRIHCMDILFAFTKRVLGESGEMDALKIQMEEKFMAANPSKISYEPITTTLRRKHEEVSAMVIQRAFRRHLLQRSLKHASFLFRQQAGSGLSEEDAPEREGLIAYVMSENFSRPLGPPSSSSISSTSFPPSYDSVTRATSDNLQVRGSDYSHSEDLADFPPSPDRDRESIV

How did the pIC50 turn out when `CC[C@H](C)[C@@H]1NC(=O)[C@@H]2CSSC[C@@H]3NC(=O)[C@H](C(C)C)NC(=O)[C@H](CC(C)C)NC(=O)[C@H](CC(N)=O)NC(=O)[C@@H]4CCCN4C(=O)[C@H](CCCNC(=N)N)NC(=O)[C@H](CSSC[C@H](NC(=O)[C@@H](N)CC(=O)O)C(=O)N[C@@H](CC(C)C)C(=O)N[C@@H](CCC(=O)O)C(=O)N[C@@H](Cc4ccccc4)C(=O)N[C@@H](CCSC)C(=O)N[C@@H](CCCNC(=N)N)C(=O)N[C@@H](CCCCN)C(=O)N2)NC(=O)[C@H](CSSC[C@@H](C(=O)N[C@@H](CCCCN)C(=O)N[C@@H](Cc2ccc(O)cc2)C(=O)N[C@H](C(=O)N[C@@H](Cc2ccccc2)C(N)=O)C(C)C)NC(=O)[C@H](Cc2c[nH]c4ccccc24)NC(=O)[C@H](CCCCN)NC(=O)[C@H](Cc2cnc[nH]2)NC(=O)[C@H]([C@@H](C)O)NC(=O)[C@H](CCCNC(=N)N)NC(=O)[C@H](CO)NC3=O)NC(=O)[C@H](CCCCN)NC(=O)[C@H](CC(=O)O)NC(=O)[C@H](CC(N)=O)NC(=O)[C@H](CC(=O)O)NC(=O)[C@@H]2CCCN2C1=O` (H-DCLEFMRKCIPDNDKCCRPNLVCSRTHKWCKYVF-NH2; disulfide 2-17, 9-23, 16-30) was run?
The pIC50 was under 5.30.

How did the pIC50 turn out when `CC[C@H](C)[C@@H]1NC(=O)[C@@H]2CSSC[C@@H]3NC(=O)[C@H](C(C)C)NC(=O)[C@H](CC(C)C)NC(=O)[C@H](CC(N)=O)NC(=O)[C@@H]4CCCN4C(=O)[C@H](CCCNC(=N)N)NC(=O)[C@H](CSSC[C@H](NC(=O)[C@@H](N)CC(=O)O)C(=O)N[C@@H](CC(C)C)C(=O)NCC(=O)N[C@@H](Cc4ccccc4)C(=O)N[C@@H](CCSC)C(=O)N[C@@H](CCCNC(=N)N)C(=O)N[C@@H](CCCCN)C(=O)N2)NC(=O)[C@H](CSSC[C@@H](C(=O)N[C@@H](CCCCN)C(=O)N[C@@H](Cc2ccc(O)cc2)C(=O)N[C@H](C(=O)N[C@@H](Cc2ccccc2)C(N)=O)C(C)C)NC(=O)[C@H](Cc2c[nH]c4ccccc24)NC(=O)[C@H](CCCCN)NC(=O)[C@H](Cc2cnc[nH]2)NC(=O)[C@H]([C@@H](C)O)NC(=O)[C@H](CCCCN)NC(=O)[C@H](CO)NC3=O)NC(=O)[C@H](CCCCN)NC(=O)[C@H](CC(=O)O)NC(=O)[C@H](CC(N)=O)NC(=O)[C@H](CC(=O)O)NC(=O)[C@@H]2CCCN2C1=O` (H-DCLGFMRKCIPDNDKCCRPNLVCSKTHKWCKYVF-NH2; disulfide 2-17, 9-23, 16-30) was run?
The pIC50 was under 5.30.

With `CSCC[C@@H]1NC(=O)[C@H](Cc2ccccc2)NC(=O)CNC(=O)[C@H](CC(C)C)NC(=O)[C@@H](NC(=O)[C@@H](N)CC(=O)O)CSSC[C@@H]2NC(=O)[C@@H]3CSSC[C@@H](C(=O)N[C@@H](CCCCN)C(=O)N[C@@H](Cc4ccc(O)cc4)C(=O)N[C@H](C(=O)N[C@@H](Cc4ccccc4)C(N)=O)C(C)C)NC(=O)[C@H](Cc4c[nH]c5ccccc45)NC(=O)[C@H](CCCCN)NC(=O)[C@H](Cc4cnc[nH]4)NC(=O)[C@H]([C@@H](C)O)NC(=O)[C@H](CCCNC(=N)N)NC(=O)[C@H](CO)NC(=O)[C@H](CSSC[C@H](NC(=O)[C@H](CCCCN)NC(=O)[C@H](CCCNC(=N)N)NC1=O)C(=O)N[C@@H](C(C)C)C(=O)N1CCC[C@H]1C(=O)N[C@@H](CC(=O)O)C(=O)N[C@@H](CC(N)=O)C(=O)N[C@@H](CC(=O)O)C(=O)N[C@@H](CCCCN)C(=O)N3)NC(=O)[C@H](C(C)C)NC(=O)[C@H](CC(C)C)NC(=O)[C@H](CC(N)=O)NC(=O)[C@@H]1CCCN1C(=O)[C@H](CCCNC(=N)N)NC2=O` (H-DCLGFMRKCVPDNDKCCRPNLVCSRTHKWCKYVF-NH2; disulfide 2-17, 9-23, 16-30) as the compound, how does the pIC50 read?
Its pIC50 is under 5.30.

With `CC[C@H](C)[C@@H]1NC(=O)[C@@H]2CSSC[C@@H]3NC(=O)[C@H](C(C)C)NC(=O)[C@H](CC(C)C)NC(=O)[C@H](CC(N)=O)NC(=O)[C@@H]4CCCN4C(=O)[C@H](CCCNC(=N)N)NC(=O)[C@H](CSSC[C@H](NC(=O)[C@@H](N)CC(=O)O)C(=O)N[C@@H](CC(C)C)C(=O)NCC(=O)N[C@@H](Cc4ccccc4)C(=O)N[C@@H](CCSC)C(=O)N[C@@H](CCCNC(=N)N)C(=O)N[C@@H](CCCCN)C(=O)N2)NC(=O)[C@H](CSSC[C@@H](C(=O)N[C@@H](CCCCN)C(=O)N[C@@H](Cc2ccc(O)cc2)C(N)=O)NC(=O)[C@H](Cc2c[nH]c4ccccc24)NC(=O)[C@H](CCCCN)NC(=O)[C@H](Cc2cnc[nH]2)NC(=O)[C@H]([C@@H](C)O)NC(=O)[C@H](CCCNC(=N)N)NC(=O)[C@H](CO)NC3=O)NC(=O)[C@H](CCCCN)NC(=O)[C@H](CC(=O)O)NC(=O)[C@H](CC(N)=O)NC(=O)[C@H](CC(=O)O)NC(=O)[C@@H]2CCCN2C1=O` (H-DCLGFMRKCIPDNDKCCRPNLVCSRTHKWCKY-NH2; disulfide 2-17, 9-23, 16-30) as the compound, how does the pIC50 read?
The pIC50 was under 5.30.

With `CC[C@H](C)[C@@H]1NC(=O)[C@@H]2CSSC[C@@H]3NC(=O)[C@H](C(C)C)NC(=O)[C@H](CC(C)C)NC(=O)[C@H](CC(N)=O)NC(=O)[C@@H]4CCCN4C(=O)[C@H](CCCNC(=N)N)NC(=O)[C@H](CSSC[C@H](NC(=O)[C@@H](N)CC(=O)O)C(=O)N[C@@H](CC(C)C)C(=O)NCC(=O)N[C@@H](Cc4ccccc4)C(=O)N[C@@H](CCSC)C(=O)N[C@@H](CCCNC(=N)N)C(=O)N[C@@H](CCCCN)C(=O)N2)NC(=O)[C@H](CSSC[C@@H](C(=O)N[C@@H](CCCCN)C(=O)N[C@@H](Cc2ccc(O)cc2)C(=O)N[C@H](C(=O)N[C@@H](Cc2ccccc2)C(N)=O)C(C)C)NC(=O)[C@H](Cc2c[nH]c4ccccc24)NC(=O)[C@H](CCC(=O)O)NC(=O)[C@H](Cc2cnc[nH]2)NC(=O)[C@H]([C@@H](C)O)NC(=O)[C@H](CCCNC(=N)N)NC(=O)[C@H](CO)NC3=O)NC(=O)[C@H](CCCCN)NC(=O)[C@H](CC(=O)O)NC(=O)[C@H](CC(N)=O)NC(=O)[C@H](CC(=O)O)NC(=O)[C@@H]2CCCN2C1=O` (H-DCLGFMRKCIPDNDKCCRPNLVCSRTHEWCKYVF-NH2; disulfide 2-17, 9-23, 16-30) as the compound, how does the pIC50 read?
Its pIC50 is under 5.30.

`CC[C@H](C)[C@@H]1NC(=O)[C@@H]2CSSC[C@@H]3NC(=O)[C@H](C(C)C)NC(=O)[C@H](CC(C)C)NC(=O)[C@H](CC(N)=O)NC(=O)[C@@H]4CCCN4C(=O)[C@H](CCCNC(=N)N)NC(=O)[C@H](CSSC[C@H](NC(=O)[C@@H](N)CC(=O)O)C(=O)N[C@@H](CC(C)C)C(=O)NCC(=O)N[C@@H](Cc4ccccc4)C(=O)N[C@@H](CCSC)C(=O)N[C@@H](CCCNC(=N)N)C(=O)N[C@@H](CCCCN)C(=O)N2)NC(=O)[C@H](CSSC[C@@H](C(=O)N[C@@H](CCCCN)C(=O)N[C@@H](Cc2ccc(O)cc2)C(=O)N[C@H](C(=O)N[C@@H](Cc2ccccc2)C(=O)N[C@@H](CCCCN)C(N)=O)C(C)C)NC(=O)[C@H](Cc2c[nH]c4ccccc24)NC(=O)[C@H](CCCCN)NC(=O)[C@H](Cc2cnc[nH]2)NC(=O)[C@H]([C@@H](C)O)NC(=O)[C@H](CCCNC(=N)N)NC(=O)[C@H](CO)NC3=O)NC(=O)[C@H](CCCCN)NC(=O)[C@H](CC(=O)O)NC(=O)[C@H](CC(N)=O)NC(=O)[C@H](CC(=O)O)NC(=O)[C@@H]2CCCN2C1=O` was tested. Which pIC50 did it give?
The pIC50 was under 5.30.

How did the pIC50 turn out when `CC[C@H](C)[C@@H]1NC(=O)[C@@H]2CSSC[C@@H]3NC(=O)[C@H](C(C)C)NC(=O)[C@H](CC(C)C)NC(=O)[C@H](CC(N)=O)NC(=O)[C@@H]4CCCN4C(=O)[C@H](CCCNC(=N)N)NC(=O)[C@H](CSSC[C@H](NC(=O)[C@@H](N)CC(=O)O)C(=O)N[C@@H](CC(C)C)C(=O)NCC(=O)N[C@@H](Cc4ccccc4)C(=O)N[C@@H](CCSC)C(=O)N[C@@H](CCCNC(=N)N)C(=O)N[C@@H](CCCCN)C(=O)N2)NC(=O)[C@H](CSSC[C@@H](C(=O)N[C@@H](CCCCN)C(=O)N[C@@H](Cc2ccc(O)cc2)C(=O)N[C@H](C(=O)N[C@@H](Cc2ccccc2)C(N)=O)C(C)C)NC(=O)[C@H](Cc2c[nH]c4ccccc24)NC(=O)[C@H](CCCCN)NC(=O)[C@H](Cc2c[nH]cn2)NC(=O)[C@H]([C@@H](C)O)NC(=O)[C@H](CCCNC(=N)N)NC(=O)[C@H](CO)NC3=O)NC(=O)[C@H](CCC(=O)O)NC(=O)[C@H](CC(=O)O)NC(=O)[C@H](CC(N)=O)NC(=O)[C@H](CC(=O)O)NC(=O)[C@@H]2CCCN2C1=O` (H-DCLGFMRKCIPDNDECCRPNLVCSRTHKWCKYVF-NH2; disulfide 2-17, 9-23, 16-30) was run?
The pIC50 was under 5.30.

With `CC[C@H](C)[C@@H]1NC(=O)[C@@H]2CSSC[C@@H]3NC(=O)[C@H](C(C)C)NC(=O)[C@H](CC(C)C)NC(=O)[C@H](CC(N)=O)NC(=O)[C@@H]4CCCN4C(=O)[C@H](CCCNC(=N)N)NC(=O)[C@H](CSSC[C@H](NC(=O)[C@@H](N)CC(=O)O)C(=O)N[C@@H](CC(C)C)C(=O)NCC(=O)N[C@@H](Cc4ccccc4)C(=O)N[C@@H](CCSC)C(=O)N[C@@H](CCCNC(=N)N)C(=O)N[C@@H](CCCCN)C(=O)N2)NC(=O)[C@H](CSSC[C@@H](C(=O)N[C@@H](CCCCN)C(=O)N[C@@H](Cc2ccc(O)cc2)C(=O)N[C@H](C(=O)N[C@@H](Cc2ccccc2)C(N)=O)C(C)C)NC(=O)[C@H](Cc2c[nH]c4ccccc24)NC(=O)[C@H](CCCCN)NC(=O)[C@H](CCCCN)NC(=O)[C@H]([C@@H](C)O)NC(=O)[C@H](CCCNC(=N)N)NC(=O)[C@H](CO)NC3=O)NC(=O)[C@H](CCCCN)NC(=O)[C@H](CC(=O)O)NC(=O)[C@H](CC(N)=O)NC(=O)[C@H](CC(=O)O)NC(=O)[C@@H]2CCCN2C1=O` (H-DCLGFMRKCIPDNDKCCRPNLVCSRTKKWCKYVF-NH2; disulfide 2-17, 9-23, 16-30) as the compound, how does the pIC50 read?
Its pIC50 is under 5.30.

`CC[C@H](C)[C@@H]1NC(=O)[C@@H]2CSSC[C@@H]3NC(=O)[C@H](C(C)C)NC(=O)[C@H](CC(C)C)NC(=O)[C@H](CC(N)=O)NC(=O)[C@@H]4CCCN4C(=O)[C@H](CCCNC(=N)N)NC(=O)[C@H](CSSC[C@H](NC(=O)[C@@H](N)CC(=O)O)C(=O)N[C@@H](CC(C)C)C(=O)NCC(=O)N[C@@H](CCCNC(=N)N)C(=O)N[C@@H](CCSC)C(=O)N[C@@H](CCCNC(=N)N)C(=O)N[C@@H](CCCCN)C(=O)N2)NC(=O)[C@H](CSSC[C@@H](C(=O)N[C@@H](CCCCN)C(=O)N[C@@H](Cc2ccc(O)cc2)C(=O)N[C@H](C(=O)N[C@@H](Cc2ccccc2)C(N)=O)C(C)C)NC(=O)[C@H](Cc2c[nH]c4ccccc24)NC(=O)[C@H](CCCCN)NC(=O)[C@H](Cc2cnc[nH]2)NC(=O)[C@H]([C@@H](C)O)NC(=O)[C@H](CCCNC(=N)N)NC(=O)[C@H](CO)NC3=O)NC(=O)[C@H](CCCCN)NC(=O)[C@H](CC(=O)O)NC(=O)[C@H](CC(N)=O)NC(=O)[C@H](CC(=O)O)NC(=O)[C@@H]2CCCN2C1=O` (H-DCLGRMRKCIPDNDKCCRPNLVCSRTHKWCKYVF-NH2; disulfide 2-17, 9-23, 16-30) was tested. Which pIC50 did it give?
The pIC50 was under 5.30.
